The species named for one experiment is Homo sapiens. Description: Selectivity index, ratio of EC50 for GAL4-tagged PPARgamma (unknown origin) to EC50 for human FXR.
The target of experiment [1] is T1, G-protein coupled bile acid receptor 1 (Homo sapiens, UniProt Q8TDU6).
T1 sequence (Q8TDU6 whole entry): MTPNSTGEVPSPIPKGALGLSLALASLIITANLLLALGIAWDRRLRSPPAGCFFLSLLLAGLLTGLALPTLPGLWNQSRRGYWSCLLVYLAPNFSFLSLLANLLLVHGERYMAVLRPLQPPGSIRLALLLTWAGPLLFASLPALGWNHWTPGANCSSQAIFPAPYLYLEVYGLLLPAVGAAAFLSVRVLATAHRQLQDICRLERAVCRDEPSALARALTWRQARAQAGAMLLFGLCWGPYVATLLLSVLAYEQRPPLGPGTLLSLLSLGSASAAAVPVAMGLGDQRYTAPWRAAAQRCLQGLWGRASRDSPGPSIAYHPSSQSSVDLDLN
Description: Activity at TGR5 in human NCI-H716 cells assessed as effect on intracellular cAMP accumulation incubated for 60 mins by HTR-FRET assay. In kind it is functional, cell-based. The gist of the method: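 NCI-H716 cells on Matrigel-coated plates were stimulated 24 h after plating with increasing compound concentrations for 60 min at 37 °C in OptiMEM containing 1 mM IBMX. Intracellular cAMP was read by HTRF (Lance kit).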

Experiment [2] has as its target T2, Bile acid receptor (Homo sapiens) (UniProt Q96RI1).
T2 sequence (whole entry): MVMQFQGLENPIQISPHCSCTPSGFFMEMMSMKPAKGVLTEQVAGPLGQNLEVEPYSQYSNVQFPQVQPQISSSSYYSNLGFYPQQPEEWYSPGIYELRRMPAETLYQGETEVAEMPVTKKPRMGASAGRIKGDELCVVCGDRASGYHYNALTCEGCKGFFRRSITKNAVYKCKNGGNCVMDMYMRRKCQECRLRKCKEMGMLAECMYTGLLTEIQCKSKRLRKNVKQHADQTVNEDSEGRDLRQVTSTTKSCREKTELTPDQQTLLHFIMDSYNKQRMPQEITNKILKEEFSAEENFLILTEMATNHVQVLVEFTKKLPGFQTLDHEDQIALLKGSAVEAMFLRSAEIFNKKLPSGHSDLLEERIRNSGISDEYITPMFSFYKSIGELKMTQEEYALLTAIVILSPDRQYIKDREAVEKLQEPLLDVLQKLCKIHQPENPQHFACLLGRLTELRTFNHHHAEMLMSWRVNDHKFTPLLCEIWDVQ
The experiment in a line: Agonist activity at FXR in human HepG2 cells assessed as induction of BSEP mrNA expression at 1 uM by quantitative PCR method. In kind it is cell-based. The gist of the method: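 HepG2 cells were seeded at 2 × 10⁶ per well. After 24 h they were switched to MEM with 1% charcoal-stripped FCS, and 24 h later dosed with compound (0.1, 0.3, 1, 3, 10 μM; 0.1% DMSO final) for 24 h. Total RNA was reverse transcribed and analysed by qPCR, GAPDH-normalized, ΔΔCt method. Samples were run in duplicate in ≥4 independent experiments.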

For `COc1ccc(C(=O)Nc2cccc(C(=O)O)c2)c(NC(=O)c2ccc(C(C)(C)C)cc2)c1`, the Ratio EC50 in the experiment listed under Homo sapiens worked out at 375. For the same molecule, in experiment [1], the EC50 – broadly, the concentration at which the effect is half-maximal – was 30 µM. The Activity in experiment [2] is 319%.

Values taken from ChEMBL document CHEMBL3351394 (J Med Chem, 2014).
